ChEMBL document CHEMBL4402570, “Discovery and Optimization of Novel Pyrazolopyrimidines as Potent and Orally Bioavailable Allosteric HIV-1 Integrase Inhibitors” (J Med Chem, 2020)

Columns and labels:
[1] = target: Human immunodeficiency virus type 1 integrase (Human immunodeficiency virus 1, UniProt Q7ZJM1); assay: Allosteric inhibition of [3H]-2-tert-butoxy-2-[2-methyl-4-(p-tolyl)-3-quinolyl]acetic acid binding to HIV1 integrase measured after 1 hr under dark condition by microbeta plate reader method
Outline: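 Scintillation proximity displacement of tritiated LEDGF-site inhibitor from purified HIV-1 integrase (13 μM) premixed 1 h with PVT SPA beads (2 mg/mL); […]. Buffer 26 mM MOPS pH 7.0, 11 mM DTT, 100 mM NaCl, 20 mM MgCl2, 0.05% NP-40, 5% PEG-8000. Compounds 100 μM to 0.0512 nM, ten 5-fold dilutions. 1 h rocking, RT, dark; read after overnight; Ki derived.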

[2] = test system: Human immunodeficiency virus 1; assay: Antiviral activity against HIV1 NL4-3 infected in human MT2 cells measured after 3 to 4 days by luciferase reporter gene assay; type: functional, organism-based
[3] = Cytotoxicity against human MT2 cells measured after 4 days by XTT assay; type: cell-based
Outline: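 MT-2 cell viability measured by XTT after 4 days of compound exposure, run in parallel with the antiviral assay; CC50 from n ≥ 2 determinations.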

[4] = Stability of the compound in rat liver microsomes assessed as parent compound remaining at 0.5 uM measured after 10 mins in presence of NADPH by LC-MS/MS analysis; type: ADME, Microsome; conditions: read-out: Stability
Outline: (§1)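 CYP-mediated turnover: 0.5 μM compound with human or rat liver microsomes (1 mg/mL) in 100 mM sodium phosphate pH 7.4, 6.6 mM MgCl2, 37 °C; started with NADPH, DMSO 0.014%. Samples quenched at 0 and 10 min; parent remaining by LC-MS/MS; duplicate.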

[5] = Therapeutic index, ratio of CC50 for human MT2 cells to EC50 for HIV1 NL4-3 infected in human MT2 cells; type: toxicity, cell-based; conditions: read-out: Ratio CC50/EC50
[6] = Stability of the compound in human liver microsomes assessed as parent compound remaining at 0.5 uM measured after 10 mins in presence of NADPH by LC-MS/MS analysis; type: ADME, Microsome; conditions: read-out: Stability; outline: as §1
[7] = Permeability of the compound in pH 7.4 buffer at 100 uM measured after 4 hrs by sandwich-PAMPA; type: ADME; conditions: read-out: permeability
Outline: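 Parallel artificial membrane permeability: compound at 100 μM in donor buffer pH 7.4, permeating to acceptor through artificial membrane over 4 h; donor, acceptor and t0 solutions read by UV plate reader; triplicate.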

[8] = test system: Human immunodeficiency virus 1; assay: Selectivity ratio of EC50 for HIV1 NL4-3 infected in human MT2 cells in presence of human serum albumin to EC50 for HIV1 NL4-3 infected in human MT2 cells in absence of human serum albumin; type: functional
[9] = test system: Human immunodeficiency virus 1; assay: Antiviral activity against HIV1 NL4-3 infected in human MT2 cells measured after 3 to 4 days in presence of human serum albumin by luciferase reporter gene assay; type: functional, organism-based; conditions: Human immunodeficiency virus 1, NL4-3, MT2
[10] = test system: Human immunodeficiency virus 1; assay: Antiviral activity against HIV1 NL4-3 harboring G140S/Q148H mutant infected in human MT2 cells measured after 3 to 4 days by luciferase reporter gene assay; type: functional, organism-based; conditions: Human immunodeficiency virus 1, NL4-3, MT2
Outline: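 MT-2 cells (RPMI 1640, 10% heat-inactivated FBS, 10 mM HEPES pH 7.55, 2 mM L-glutamine, penicillin/streptomycin) infected with titered NL4-3 Renilla luciferase reporter virus (luciferase replacing nef) carrying integrase G140S/Q148H, with serial compound dilutions from 10 mM DMSO stock, final DMSO 1%; luciferase read after 3–4 days; EC50 from median effect equation; n ≥ 2, some n = 1.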

[11] = Human immunodeficiency virus 1, NL4-3, MT2

Sequence of Human immunodeficiency virus type 1 integrase (Q7ZJM1 whole entry): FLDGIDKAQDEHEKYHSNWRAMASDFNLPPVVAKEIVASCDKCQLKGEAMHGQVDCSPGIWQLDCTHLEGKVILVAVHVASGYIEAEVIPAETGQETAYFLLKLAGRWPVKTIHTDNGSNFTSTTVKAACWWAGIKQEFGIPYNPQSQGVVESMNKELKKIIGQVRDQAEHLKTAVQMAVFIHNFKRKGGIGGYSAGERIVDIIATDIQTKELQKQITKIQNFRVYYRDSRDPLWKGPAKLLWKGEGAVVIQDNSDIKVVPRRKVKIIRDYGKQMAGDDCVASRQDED

Compound | Ki [1] [nM] | EC50 [2, 11] [nM] | remaining at 10 min, 0.5 µM [4] [%] | remaining at 10 min, 0.5 µM [6] [%] | Papp at 4 h, 100 µM [7] [×10⁻⁶ cm/s] | further results
Cc1ccc(-c2c(C(OC(C)(C)C)C(=O)O)c(C)nc3cc(-c4ccccc4)nn23)cc1 (configuration not stated) | 680 to 700 | 620 | – | – | – | CC50 at 96 h [3]: 77 µM
COc1ccc(-c2cccc(-c3cc4nc(C)c([C@H](OC(C)(C)C)C(=O)O)c(-c5cc(F)c6c(c5C)CCCO6)n4n3)c2)cn1 | – | 5 | 100 | 73 | 51.4 | CC50 at 96 h [3]: > 23 µM; selectivity ratio [5]: > 4600; Ratio EC50 [8]: 5; EC50 [9]: 23 nM
Cc1ccc(Nc2c(C(OC(C)(C)C)C(=O)O)c(C)nc3cc(-c4ccccc4)nn23)cc1 (configuration not stated) | > 40000 | > 40000 | – | – | – | –
Cc1nc2cc(-c3cccc(-c4ccccc4)c3)nn2c(-c2cc(F)c3c(c2C)CCCO3)c1[C@H](OC(C)(C)C)C(=O)O | – | 6 | 96 | 78 | 73.3 | CC50 at 96 h [3]: 6.59 µM; selectivity ratio [5]: 1100; Ratio EC50 [8]: 18; EC50 [9]: 110 nM
Cc1nnc(C(=O)NC(C)(C)c2nc(C(=O)NCc3ccc(F)cc3)c(O)c(=O)n2C)o1 [RALTEGRAVIR] | – | 2 | – | – | – | EC50 [10]: 2420 nM
Cc1nc2cc(-c3cccc(-c4ccccc4)c3)nn2c(N2CCC(C)(C)CC2)c1C(OC(C)(C)C)C(=O)O (configuration not stated) | – | 130 | – | – | – | –
Cc1nc2cc(-c3cccc(OCc4ccccc4)c3)nn2c(-c2cc(F)c3c(c2C)CCCO3)c1C(OC(C)(C)C)C(=O)O (configuration not stated) | – | 20 | 83 | 72 | 57 | –
Cc1nc2cc(-c3ccccc3)nn2c(N2CCCCCC2)c1C(OC(C)(C)C)C(=O)O (configuration not stated) | 430 | 2300 | – | – | – | –
Cc1nc2cc(-c3ccccc3)nn2c(N2CCC(C)(C)CC2)c1C(OC(C)(C)C)C(=O)O (configuration not stated) | 60 | 550 | – | 100 | 70.3 | –
Cc1nc2cc(-c3ccccc3)nn2c(-c2cc(F)c3c(c2C)CCCO3)c1C(OC(C)(C)C)C(=O)O (racemic) | 170 | – | 97 | 93 | 21.8 | EC50 [2]: 210 nM; EC50 [10]: 119 nM
Cc1nc2cc(-c3cccc(OCc4ccccc4)c3)nn2c(N2CCC(C)(C)CC2)c1C(OC(C)(C)C)C(=O)O (configuration not stated) | – | 60 | 100 | 100 | 37.5 | –
Cc1nc2cc(-c3ccccc3)nn2c(-c2ccccc2)c1C(OC(C)(C)C)C(=O)O (configuration not stated) | 3700 | > 40000 | – | – | – | –
Cc1ccccc1-c1c(C(OC(C)(C)C)C(=O)O)c(C)nc2cc(-c3ccccc3)nn12 (configuration not stated) | 3400 | 21000 | – | – | – | –
Cc1nc2ccccc2c(-c2ccc3c4c(ccnc24)CCO3)c1[C@H](OC(C)(C)C)C(=O)O [BI-224436] | – | 50 | – | – | – | CC50 at 96 h [3]: 3340 µM; selectivity ratio [5]: 66800
Cc1nc2cc(-c3cccc(-c4ccccc4)c3)nn2c(-c2cc(F)c3c(c2C)CCCO3)c1C(OC(C)(C)C)C(=O)O (racemic) | – | 15 | 100 | 86 | 65.2 | EC50 [10]: 10 nM
Cc1nc2cc(-c3ccccc3)nn2c(-c2cc(F)c3c(c2C)CCCO3)c1[C@@H](OC(C)(C)C)C(=O)O | > 53000 | 13000 | – | – | – | –

Compound | Ki [1] [nM] | EC50 [2, 11] [nM] | remaining at 10 min, 0.5 µM [4] [%] | remaining at 10 min, 0.5 µM [6] [%] | Papp at 4 h, 100 µM [7] [×10⁻⁶ cm/s] | further results
COc1ccc(-c2c(C(OC(C)(C)C)C(=O)O)c(C)nc3cc(-c4ccccc4)nn23)cc1 (configuration not stated) | 310 | 1700 | – | – | – | –
Cc1nc2cc(-c3cccc(-c4ccncc4)c3)nn2c(-c2cc(F)c3c(c2C)CCCO3)c1[C@H](OC(C)(C)C)C(=O)O | – | 3 | 94 | 46 | 48.8 | CC50 at 96 h [3]: 13.2 µM; selectivity ratio [5]: 4410; Ratio EC50 [8]: 23; EC50 [9]: 70 nM
Cc1cccc(-c2c(C(OC(C)(C)C)C(=O)O)c(C)nc3cc(-c4ccccc4)nn23)c1 (configuration not stated) | 4400 | > 40000 | – | – | – | –
Cc1ccc(-c2c(C(OC(C)(C)C)C(=O)O)c(C)nc3ccnn23)cc1 (configuration not stated) | 2000 | 4500 | – | – | – | –
Cc1nc2cc(-c3cccc(Oc4ccccc4)c3)nn2c(-c2cc(F)c3c(c2C)CCCO3)c1C(OC(C)(C)C)C(=O)O (configuration not stated) | – | 60 | 97 | 100 | 47.2 | –
COc1ccccc1-c1c(C(OC(C)(C)C)C(=O)O)c(C)nc2cc(-c3ccccc3)nn12 (configuration not stated) | > 40000 | > 40000 | – | – | – | –
CC(C)(C)OC(C(=O)O)c1ccccc1-c1ccccc1 (configuration not stated) | 67000 | 16000 | – | – | – | CC50 at 96 h [3]: 127 µM
Cc1nc2cc(-c3ccccc3)nn2c(-c2cc(F)c3c(c2C)CCCO3)c1[C@H](OC(C)(C)C)C(=O)O | 90 | 110 | – | – | – | EC50 [10]: 90 nM
Cc1ccc(-c2c(C(OC(C)(C)C)C(N)=O)c(C)nc3cc(-c4ccccc4)nn23)cc1 (configuration not stated) | – | 18000 | – | – | – | –
Cc1ccc(-c2cc3nc(C)c(C(OC(C)(C)C)C(=O)O)c(-c4cc(F)c5c(c4C)CCCO5)n3n2)cc1 (configuration not stated) | – | 100 | 94 | 95 | 49.2 | –
Cc1nc2cc(-c3ccccc3)nn2c(C)c1C(OC(C)(C)C)C(=O)O (configuration not stated) | > 40000 | > 40000 | – | – | – | –
Cc1nc2cc(-c3ccccc3)nn2c(-c2ccc3c(c2)CCCO3)c1C(OC(C)(C)C)C(=O)O (configuration not stated) | 40 | 490 | – | – | – | –
Cc1nc2cc(-c3ccccc3)nn2c(-c2cc(F)c3c(c2C)CCCO3)c1C(OC(C)(C)C)C(=O)O (stereo in doubt; 15) | 3400 | – | – | – | – | EC50 [2]: > 40000 nM
COc1cccc(-c2c(C(OC(C)(C)C)C(=O)O)c(C)nc3cc(-c4ccccc4)nn23)c1 (configuration not stated) | 15300 | > 40000 | – | – | – | –
Cc1ccc(-c2c(C(O)C(=O)O)c(C)nc3cc(-c4ccccc4)nn23)cc1 (configuration not stated) | – | > 40000 | – | – | – | –
Cc1nc2cc(-c3ccc(OCc4ccccc4)cc3)nn2c(-c2cc(F)c3c(c2C)CCCO3)c1C(OC(C)(C)C)C(=O)O (configuration not stated) | – | 60 | 79 | 84 | 31.3 | –
